Assay outcomes deposited in PubChem BioAssay by The Scripps Research Institute Molecular Screening Center.
An excerpt weighted towards active compounds, which were near 2.2% of everything screened.
mABHD4 FP: ABHD4 inhibitors, primary screen, biochemical, fluorescence polarization, mouse. (Lyso)-N-acylphosphatidylethanolamine lipase (Mus musculus), Q8VD66. AID 720543, 2013. purified mABHD4, FP-Rh probe fluorescence polarization. 370,000 tested, 0.54% active. inhibition, % at 8.92 µM;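 active = inhibition exceeding the mean over every tested compound plus 3 SD, cut at about 30% in these data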;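 also: 0% = plate median of compound wells and 100% = S159A mutant with DMSO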
Target sequence (Q8VD66 whole entry, looked up): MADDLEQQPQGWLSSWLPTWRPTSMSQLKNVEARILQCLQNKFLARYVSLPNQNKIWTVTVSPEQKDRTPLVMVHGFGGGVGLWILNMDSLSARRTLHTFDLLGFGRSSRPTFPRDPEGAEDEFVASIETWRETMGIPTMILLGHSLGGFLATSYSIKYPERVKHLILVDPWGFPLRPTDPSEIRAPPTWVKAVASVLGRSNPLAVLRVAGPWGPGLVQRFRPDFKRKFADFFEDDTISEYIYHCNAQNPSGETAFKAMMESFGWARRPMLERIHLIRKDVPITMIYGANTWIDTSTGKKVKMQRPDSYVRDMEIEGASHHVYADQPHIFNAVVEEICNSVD
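Doses – 8.92 µM, single dose · Material – wild-type mouse ABHD4 protein · Replication – single well per compound (singlicate) · Measure – percent inhibition of probe binding, normalized to plate controls · Schedule – 45 min compound pre-incubation plus 60 min probe step, 25 °C · Detection – fluorescence polarization with parallel and perpendicular emission, 525/598 nm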
TCR CD3 inh: inhibitors of human TCR-CD3 interaction, primary screen, biochemical, fluorescence, TAMRA-labeled TCR probe; inhibition, % at 9.4 µM; 360,000 tested, 0.37% active; AID 651800, 2012; in the data active = inhibition above about 19%;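 also: recombinant mutant TCR 2C K166C tagged with TAMRA read by polarization; 0% = receptor in buffer alone and 100% = receptor with positive control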
HTRA1 inh: HTRA1 serine protease inhibitors, primary screen, biochemical, fluorescence polarization, HTS | inhibition, % at 5.96 µM | Q92743 | AID 504803, 2011 | recombinant HTRA1, FP-rhodamine activity-based probe | 340,000 tested, 0.5% active; in the data active = inhibition above about 36%;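 also: 0% = enzyme with DMSO and 100% = wells lacking enzyme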
LEDGF integ inh: blockers of LEDGF/p75-dependent integrase strand transfer – biochemical, TR-FRET, high throughput, primary screen | inhibition, % at 3.7 µM | TR-FRET IN-LEDGF/p75 DNA integration, Eu/Cy5 | HIV-1 integrase (with human LEDGF/p75) | AID 743269, 2014 | 370,000 tested, 0.64% active;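 active = inhibition above the screen-wide mean plus 3 SD, cut at about 13% in these data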;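 also: signal is the Cy5 over europium emission ratio at 671 and 618 nm; 0% = plate median of compound wells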
TDP2 inh: human TDP2 enzyme inhibitors, primary screen, biochemical, epi absorbance, recombinant enzyme; inhibition, % at 12.8 µM; Tyrosyl-DNA phosphodiesterase 2 (Homo sapiens), O95551; 370,000 tested, 0.34% active; T5PNP hydrolysis, p-nitrophenol absorbance 415 nm; AID 720702, 2013;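 active = inhibition above the mean of all tested compounds plus 3 SD, set per campaign, cut at about 25% in these data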;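 also: 0% = DMSO with enzyme and 100% = buffer with substrate but no TDP2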
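Assay system: recombinant human TDP2 / Reagent: T5PNP substrate at 5 mM, a TopII-DNA adduct mimic / Measured by: epi absorbance from released p-nitrophenol / Evaluation: % inhibition relative to enzyme-containing and enzyme-free wells / Control set: enzyme-free and DMSO wells / Replicates: each compound tested once, singlicate / Schedule: enzyme reaction with compound for 2 h at 37 °C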
SIAE inh: human SIAE inhibitors, primary screen, biochemical, fluorescence polarization, FP-Rh probe, 1536-well HTS; Sialate O-acetylesterase (Homo sapiens), Q9HAT2; SIAE FP-Rh probe binding; inhibition, % at 9.66 µM; 370,000 tested, 0.69% active; AID 1053197, 2014;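 active = inhibition above a cutoff: mean of compounds within the control limits plus 3 SD of those, cut at about 17% in these data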;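 also: 0% = plate median of compound wells and 100% = probe without SIAE protein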
SIAE confirm: human SIAE inhibitors, retest, confirmation, biochemical, fluorescence polarization, FP-Rh probe, triplicate. 2,300 tested, 13% active. shares compounds with SIAE inh. SIAE FP-Rh activity-based probe. inhibition, % at 9.66 µM;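 active = mean inhibition of the replicates above the hit cutoff set in the primary screen, cut at about 17% in these data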;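 also: 0% = SIAE with DMSO and probe and 100% = probe without SIAE; inhibitors lower polarization as more probe stays unbound to SIAE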
Starred values were filed as active, the others as inactive; . = no result shown.

SMILES	mABHD4 FP	TCR CD3 inh	HTRA1 inh	LEDGF integ inh	TDP2 inh	SIAE inh	SIAE confirm
CCC(c1ccccc1)c1noc(CCN(CC)CC)n1 (configuration not stated)	-4	-3	-1	7	1	20*	0
COc1ccccc1N1CCN(C2CCCN(Cc3cccc(O)c3)C2)CC1 (configuration not stated)	4	3	-6	-3	8	17*	5
CCCCN(C(=O)c1cccc(S(=O)(=O)N2CC(C)OC(C)C2)c1)c1c(N)n(CC(C)C)c(=O)[nH]c1=O (configuration not stated)	6	-5	1	-8	-10	-1	.
OCC1(CCc2ccccc2)CCCN(C/C=C/c2ccccc2)C1 (configuration not stated)	-1	5	-10	0	2	18*	-2
COc1ccc(OCc2cc(C(=O)N3CCCC(O)C3)no2)c2ccccc12 (configuration not stated)	2	-1	-1	2	16	18*	0
CNC(=O)c1c(NC(=O)c2ccc(S(=O)(=O)N3CCCCC3C)cc2)sc2c1CCN(C)C2 (configuration not stated)	-1	4	-2	-1	12	17*	6
Cc1c(N/N=C(\C#N)C(=O)c2ccc(Cl)cc2)c(=O)n(-c2ccccc2)n1C	8	-4	1	-6	-8	18*	4
CN(C)CCCn1c(NCc2ccc3c(c2)OCO3)nc2ccccc21	1	3	3	1	-8	18*	5
COc1ccccc1-n1c(C)nc2cc(C(=O)O)ccc21	0	8	10	-1	2	17*	-2
O=C(NNC(=S)Nc1ccc(Cl)cc1Cl)c1ccncc1	11	3	6	1	-8	7	.
O=C(NC1=NCCS1)c1ccc(Cl)c(Cl)c1	-5	2	4	3	-1	-1	.
COc1cc(-c2c(C#N)c(N)nc3c2c(C)nn3-c2ccc(C)c(C)c2)cc(OC)c1OC	-21	7	-35	-1	-8	-18	.
O=[N+]([O-])c1ccc(-c2ccc(/C=N/O)o2)cc1	-3	-8	.	0	-6	25*	2
O=C(O)c1ccc(/C=C2/SC(=S)N(Cc3ccccc3)C2=O)cc1	-9	-12	2	-1	-1	-2	.
CC(CCc1ccccc1)NC(=O)CSc1cccc[n+]1[O-] (configuration not stated)	3	9	-1	4	11	19*	0
COc1cccc(C=NN2CCCCCC2)c1OC	8	1	8	-5	1	21*	2
O=C(NC(=S)NNC(=O)c1cccs1)c1ccco1	12	8	3	-1	16	19*	3
COC(=O)[C@@]12C[C@@H](CC(=O)NCc3ccc(C)o3)C(=O)N(Cc3ccc4c(c3)OCO4)C1=CCC(C)(C)C2	2	-5	.	0	2	17*	6
Clc1ccc(SCc2csc(N3CCOCC3)n2)cc1	0	5	0	0	11	18*	-1
NC(Cc1ccc(C(F)(F)F)cc1)c1csc(NC(=O)Nc2ccccc2Cc2ccccc2)n1 (configuration not stated)	5	-15	.	6	-6	17*	23*
O=C(NNC(=O)c1cccc2ccccc12)c1ccc(Cl)cc1Cl	-7	7	-11	3	-3	1	.
C[C@H]1CN([C@@H](C)CO)C(=O)CCCn2cc(nn2)CO[C@@H]1CN(C)S(=O)(=O)c1ccccc1F	1	1	.	1	10	3	.
Cc1ccc(N=C2NC(=O)/C(=C\c3ccco3)S2)cc1	14	5	10	4	4	6	.
